These results are taken from ChEMBL document CHEMBL1149360, “Synthesis of 2-amino-4-(7-azaindol-3-yl)pyrimidines as cyclin dependent kinase 1 (CDK1) inhibitors” (Bioorg Med Chem Lett, 2006).

Assay [1] deals with Cyclin-dependent kinase 1/cyclin B (Homo sapiens, UniProt P06493). The assay is described as follows: Inhibition of CDK1/cyclinB by Flashplate assay. In kind it is protein-complex assay. The method, boiled down: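 CDK1 complexed with cyclin B phosphorylated a biotinylated histone-H1 peptide substrate using ³³P-γ-ATP. The substrate was immobilized in a Flashplate format, and inhibition was read as reduced ³³P incorporation into the substrate.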

Assay [2] has as its system HeLa. The assay is described as follows: Antiproliferative activity against human HeLa cell line assessed as incorporation [14C]thymidine. In kind it is functional, cell-based. The method, boiled down:
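HeLa cervical carcinoma cells. Proliferation was read as ¹⁴C-thymidine incorporation into cellular DNA, and the IC₅₀ for inhibition of proliferation was derived from that.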

What is called IC50 is the concentration that inhibits the measured activity by half. With `Cc1[nH]c2ncccc2c1-c1ccnc(N[C@H]2CC[C@H](N)CC2)n1`, the values for the IC50 in assay [1] and in assay [2] were 280 nM and 130 nM, respectively. `CS(=O)(=O)n1cc(-c2ccnc(NC3CCCCC3)n2)c2cccnc21`: in assay [2], the IC50 was 393 nM. In the case of `Oc1ccccc1Nc1nccc(-c2c[nH]c3ncccc23)n1`, the IC50 in assay [2] turned out to be 955 nM. Regarding `Cc1ccc(Nc2nccc(-c3c[nH]c4ncccc34)n2)cc1`, the IC50 in assay [2] stood at 220 nM. Take `N[C@H]1CC[C@H](Nc2nccc(-c3c[nH]c4ncccc34)n2)CC1`: the 50% inhibitory concentration (IC50) in assay [1] stood at 2 nM; in assay [2], 1 nM. As to `FC(F)(F)c1ccccc1Nc1nccc(-c2c[nH]c3ncccc23)n1`, the IC50 in assay [2] was found to be 392 nM. On the same count and under the same terms, to `CC(=O)n1cc(-c2ccnc(NC3CCCCC3)n2)c2cccnc21` belongs 23 nM. As to `Cc1cc(CCN2CCCCC2)ccc1Nc1nccc(-c2c[nH]c3ncccc23)n1`, the IC50 in assay [1] came out at 1 nM; in assay [2] it was 3 nM. Consider `Cn1cc(-c2ccnc(NC3CCCCC3)n2)c2cccnc21`, for which the IC50 in assay [1] was greater than 10000 nM; in assay [2] it was 52100 nM.

As to `COc1ccccc1Nc1nccc(-c2c[nH]c3ncccc23)n1`, the IC50 in assay [2] is 350 nM. Consider `Cc1cc(CCN2CCOCC2)ccc1Nc1nccc(-c2c[nH]c3ncccc23)n1`, for which the figures for the IC50 in assay [1] and in assay [2] were 1.9 nM and 3 nM, respectively. `Cc1ccccc1Nc1nccc(-c2c[nH]c3ncccc23)n1` had an IC50 in assay [1] of 3 nM. Take `Cc1cc(CCN2CCCC2)ccc1Nc1nccc(-c2c[nH]c3ncccc23)n1`: the values for the IC50 in assay [1] and in assay [2] were 0.6 nM and 3 nM, respectively. As for `CN(C)CCn1cc(-c2ccnc(NC3CCCCC3)n2)c2cccnc21`, in assay [2], the half-maximal inhibitory concentration (IC50) is 8900 nM. In the case of `Fc1ccccc1Nc1nccc(-c2c[nH]c3ncccc23)n1`, the IC50 in assay [2] worked out at 92 nM. In the case of `Clc1ccccc1Nc1nccc(-c2c[nH]c3ncccc23)n1`, the IC50 was found to be 9 nM in assay [1] and 140 nM in assay [2]. As to `c1cnc2[nH]cc(-c3ccnc(NC4CCCCC4)n3)c2c1`, in assay [2], the concentration for half-maximal inhibition (IC50) amounted to 31 nM.

Take `c1cnc2[nH]cc(-c3ccnc(NCC4CCCCC4)n3)c2c1`: in assay [2], the IC50 came out at 368 nM. In the case of `Cc1cc(CCO)ccc1Nc1nccc(-c2c[nH]c3ncccc23)n1`, the IC50 amounted to 0.6 nM in assay [1] and 11 nM in assay [2]. Turning to `c1ccc(Nc2nccc(-c3c[nH]c4ncccc34)n2)cc1`, the IC50 in assay [2] came out at 382 nM.

For `Brc1ccccc1Nc1nccc(-c2c[nH]c3ncccc23)n1`, the IC50 in assay [1] amounted to 13 nM; in assay [2] it was 95 nM. For `CCc1ccccc1Nc1nccc(-c2c[nH]c3ncccc23)n1`, in assay [2], the IC50 was 292 nM.
